For 27 compounds, ED50 results are on record in ChEMBL document CHEMBL1125387, “Synthesis and biological action of the aminotetrahydroisoquinocarbazoles and related compounds: a new class of compounds with antiarrhythmic activity” (1992).

Some results are limits rather than exact numbers.

The first assay has as its system Mus musculus. Kind of assay: Antiarrhythmic activity in chloroform induced ventricular arrhythmia in mice, 15 min before exposure to chloroform intraperitoneal administration. Format: functional, Heart.
Conditions: not given
The method, boiled down: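 Female ICR mice (20-25 g) dosed ip; 15 min later placed 2 min in 2-L glass chamber saturated with chloroform vapor (150 mL chloroform warmed at 33 °C). Chest opened, ventricular ECG recorded 1 min via silver electrodes. Dose judged effective if ventricular rate <400 bpm just after thoracotomy; 3-10 mice per dose level; ED50 for protection from ventricular tachycardia calculated.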
Broadly, the ED50 is the midpoint of the dose-response relation. Turning to `Cl.N[C@@H]1Cc2c3n(c4cccc(O)c24)C(=O)C[C@H]2CCC[C@@H]1[C@@H]32` (stereo in doubt; (+)-10), the ED50 worked out at 5 mg/kg.

Still in this assay, the particulars now being: Mus musculus, Heart, ip; read-out: ED50.
For `N[C@@H]1Cc2c3n(c4ccccc24)C(=O)C[C@H]2CC[C@@H]1[C@@H]32.O=C(O)/C=C/C(=O)O`, the ED50 was found to be 40 mg/kg.
On to `N[C@@H]1Cc2c3n(c4ccccc24)C(=O)C[C@H]2CCC[C@@H]1[C@@H]32.O=C(O)/C=C/C(=O)O`, for which the ED50 was found to be 32 mg/kg.
On to `CC[C@]12CCC[C@@H]3[C@H]1c1c(c4c(O)cccc4n1C(=O)C2)C[C@H]3C(=O)NN`, for which the ED50 was more than 40 mg/kg.
As for `N[C@@H]1Cc2c3n(c4ccccc24)C(=O)C[C@H]2CCCC[C@@H]1[C@@H]32.O=C(O)/C=C/C(=O)O`, the ED50 came out at 80 mg/kg.
Regarding `N[C@@H]1Cc2c3n(c4ccccc24)C(=O)CC[C@H]3C1.O=C(O)/C=C/C(=O)O`, the ED50 is more than 40 mg/kg.
For the compound `CC[C@]12CCC[C@@H]3[C@H]1c1c(c4cc(O)ccc4n1C(=O)C2)C[C@H]3C(=O)NCCN1CCCC1`, the ED50 was more than 40 mg/kg.
In the case of `CCCC[C@@]12CCC[C@H]3[C@H](N)Cc4c(n(c5ccc(O)cc45)C(=O)C1)[C@H]32`, the ED50 is 12 mg/kg.
Turning to `CC(C)[C@@]12CCC[C@H]3[C@H](N)Cc4c(n(c5ccc(O)cc45)C(=O)C1)[C@H]32`, the ED50 was found to be 8.4 mg/kg.
On to `C[C@@]12CCC[C@H]3[C@H](N)Cc4c(n(c5ccc(O)cc45)C(=O)C1)[C@H]32`, for which the ED50 was more than 40 mg/kg.
As to `CC[C@]12CCC[C@@H]3[C@H]1c1c(c4cc(O)ccc4n1C(=O)C2)C[C@H]3C(=O)OCCN1CCN(C)CC1`, the ED50 was 34 mg/kg.
Consider `N[C@@H]1Cc2c3n(c4ccc(O)cc24)C(=O)C[C@@]2(CCc4ccccc4)CCC[C@@H]1[C@@H]32`, for which the ED50 was more than 40 mg/kg.
`N[C@@H]1Cc2c3n(c4ccc(O)cc24)C(=O)C[C@H]2CCC[C@@H]1[C@@H]32`: the median effective dose (ED50) is more than 40 mg/kg.
With `N[C@@H]1Cc2c3n(c4ccc(O)cc24)C(=O)C[C@@]2(Cc4ccccc4)CCC[C@@H]1[C@@H]32`, the ED50 was more than 40 mg/kg.
As to `N[C@@H]1Cc2c3n(c4cccc(O)c24)C(=O)C[C@@]2(CCc4ccccc4)CCC[C@@H]1[C@@H]32`, the ED50 is more than 40 mg/kg.
For the compound `CC[C@@]12CCC[C@H]3CCc4c(n(c5ccccc45)C(=O)C1)[C@H]32`, the ED50 is more than 40 mg/kg.
The same measure, in the same setting: next, `Cl.NCCc1cn(C(=O)CC2CCCCC2)c2ccccc12`: 48 mg/kg; `CC[C@@]12CCC[C@H]3[C@H](N)Cc4c(n(c5cc(O)c(O)cc45)C(=O)C1)[C@H]32.Cl`: 7 mg/kg.
Same read-out and setting: then `C[C@@]12CCC[C@H]3[C@H](N)Cc4c(n(c5cc(O)c(O)cc45)C(=O)C1)[C@H]32.Cl`, with 34 mg/kg; and `CC[C@@]12CCC[C@H]3[C@H](N)Cc4c(n(c5cc(OC)c(OC)cc45)C(=O)C1)[C@H]32.Cl`, with 34 mg/kg.
In the case of `CC[C@@]12CCC[C@H]3[C@H](N)Cc4c(n(c5cccc(O)c45)C(=O)C1)[C@H]32.Cl`, the ED50 turned out to be 6 mg/kg.
On the same count and under the same terms, then `CCC[C@@]12CCC[C@H]3[C@H](N)Cc4c(n(c5cc(O)c(O)cc45)C(=O)C1)[C@H]32.Cl`, with 20 mg/kg; and `Cl.N[C@@H]1Cc2c3n(c4cc(O)c(O)cc24)C(=O)C[C@H]2CCC[C@@H]1[C@@H]32`, with more than 40 mg/kg.
Still for that read-out and setting: next, `C[C@@]12CCC[C@H]3[C@H](N)Cc4c(n(c5cccc(O)c45)C(=O)C1)[C@H]32.Cl`: 8 mg/kg.
On to `CCC[C@@]12CCC[C@H]3[C@H](N)Cc4c(n(c5cccc(O)c45)C(=O)C1)[C@H]32.Cl`, for which the ED50 amounted to 20 mg/kg.
Regarding `Cl.N[C@@H]1Cc2c3n(c4cccc(O)c24)C(=O)C[C@H]2CCC[C@@H]1[C@@H]32` (stereo in doubt; 10), the ED50 is 10 mg/kg.
Consider `CC(C)N(CCC(C(N)=O)(c1ccccc1)c1ccccn1)C(C)C` (configuration not stated) [DISOPYRAMIDE], for which the ED50 is 11.8 mg/kg.
